According to article PMC10249145 (Cardiovascular & hematological agents in medicinal chemistry, 2023):
Counter-ions that a name gives are not always drawn.

How the values were obtained:
human plasma [1] = conditions: normal human plasma, positive controls; cited from earlier work
human plasma [2] = conditions: normal human plasma, positive controls; cited from earlier work; remark: listed apart in the source
human FXIIa = biological target: T1, human FXIIa (Homo sapiens, UniProt P00748); experiment: Direct inhibition of human FXIIa, chromogenic substrate hydrolysis assay; format: biochemical
T1 sequence (P00748 20-615): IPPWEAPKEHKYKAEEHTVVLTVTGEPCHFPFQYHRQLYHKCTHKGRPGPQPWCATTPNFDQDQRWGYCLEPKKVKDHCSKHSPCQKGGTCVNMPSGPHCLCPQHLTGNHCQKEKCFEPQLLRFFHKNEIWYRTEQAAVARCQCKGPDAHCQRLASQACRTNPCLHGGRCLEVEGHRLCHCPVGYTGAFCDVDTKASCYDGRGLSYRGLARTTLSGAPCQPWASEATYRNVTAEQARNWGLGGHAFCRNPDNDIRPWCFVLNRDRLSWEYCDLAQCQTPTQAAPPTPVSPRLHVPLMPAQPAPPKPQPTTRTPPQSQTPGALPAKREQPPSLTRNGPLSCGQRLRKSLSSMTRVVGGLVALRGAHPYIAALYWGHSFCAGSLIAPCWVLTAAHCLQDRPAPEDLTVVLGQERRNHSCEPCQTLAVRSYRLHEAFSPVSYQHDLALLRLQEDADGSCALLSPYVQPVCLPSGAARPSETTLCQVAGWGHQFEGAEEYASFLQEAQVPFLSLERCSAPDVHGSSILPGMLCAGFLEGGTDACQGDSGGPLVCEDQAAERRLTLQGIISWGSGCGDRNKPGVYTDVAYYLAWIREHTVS
Summary of the method: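 Human FXIIa (stock 200 nM) was preincubated for 5 min with test compound or vehicle in Tris-HCl pH 7.4 with NaCl, 2.5 mM CaCl2, 0.1% PEG8000 and 0.02% Tween80 at 37 °C. Spectrozyme FXIIa (stock 5 mM) was then added. Twelve in-well concentrations (500–0.0025 μM) were tested. Residual activity was taken from the initial A405 rate, and a logistic fit gave IC50, efficacy and Hill slope (±1 S.E.).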

[3] = human FXIIa, pH 7.4, 37 °C, ± 1 S.E.

| decrease in the inhibition potency (human FXIIa; FXIIa IC50 relative to inhibitor 1) [fold] | DeltaY (efficacy of inhibition) (human FXIIa; [3]) [%] | HS (Hill slope) (human FXIIa; [3]) | Structure (SMILES) | APTT (EC×1.5) (human plasma [1]) | PT (EC×1.5) (human plasma [2]) [µM] |
| --- | --- | --- | --- | --- | --- |
| – | – | – | O=C(NC[C@H]1CN(c2ccc(N3CCOCC3=O)cc2)C(=O)O1)c1ccc(Cl)s1 [Rivaroxaban] | ~0.06 µM | ~0.08 |
| – | – | – | CC1CNc2c(cccc2S(=O)(=O)N[C@@H](CCCNC(=N)N)C(=O)N2CC[C@@H](C)C[C@@H]2C(=O)O)C1 (stereo partly shown) [Argatroban HCl] | ~0.19 μM^b | ~0.13 |
| 77.5 | 82.1 ± 8.1 | 1.37 ± 0.69 | CC(C)(C)c1ccc(C(=O)n2ncnc2N)cc1 [Inhibitor 3, (5-amino-1H-1,2,4-triazol-1-yl)(4-(tert-butyl)phenyl)methanone] | – | – |
